# Data: ChEMBL document CHEMBL1124753, “Hydroxyethylamine analogues of the p17/p24 substrate cleavage site are tight-binding inhibitors of HIV protease” (J Med Chem, 1990)
# *1 amine or outer side, *2 acyl side, *3 side chain or, on linkers, in order; H or OH if unused. Where a SMILES comes first, the peptide text is derived from it. [ ]: non-standard residue; d: D form. The star is where a group is joined. Phe(ψ(S)CH(OH)CH2N)Pro = O=C([C@@H]1CCCN1C[C@H](O)[C@H](Cc1ccccc1)N[*:1])[*:2]; Ahppa(3S,4S) = O=C(C[C@H](O)[C@H](Cc1ccccc1)N[*:1])[*:2]; X1 = CC(C)C[C@H](N[*:1])[C@@H](O)CN1CCC[C@H]1C(=O)[*:2]; X2 = O=C([C@@H]1CCCN1C[C@H](Cc1ccccc1)N[*:1])[*:2]; Sta = CC(C)C[C@H](N)[C@@H](O)CC(=O)O; Boc = CC(C)(C)OC(=O)*
# Target: T1, Human immunodeficiency virus type 1 protease (Human immunodeficiency virus 1, UniProt Q72874)
# Experiment: Inhibitory activity against HIV Protease was measured at pH 6.4 and 37 degrees C
# In short: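 Recombinant HIV protease expressed in E. coli; substrate Ac-Thr-Ile-Met-Gln-Arg-NH2 varied 0.5–10 mM. Inhibitor added in DMSO (final 1–3%), preincubated with enzyme 10 min before substrate started the reaction. Initial rates by HPLC and fluorometric assays. Ki from fitting initial velocities to the competitive inhibition equation; each is the average of three or more independent determinations.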
row,SMILES,Ki [nM]
1,"CC[C@H](C)[C@H](NC(=O)C[C@H](O)[C@H](Cc1ccccc1)NC(=O)[C@H](CC(N)=O)NC(=O)[C@H](CC(C)C)NC(=O)[C@H](CO)NC(C)=O)C(=O)N[C@H](C(=O)OC)C(C)C (Ac-SLN[Ahppa(3S,4S)]IV-OMe)",8000
2,CC[C@H](C)[C@H](NC(=O)[C@@H]1CCCN1C[C@H](O)[C@H](CC(C)C)NC(=O)[C@H](CC(N)=O)NC(=O)[C@H](CC(C)C)NC(=O)[C@H](CO)NC(C)=O)C(=O)N[C@H](C(=O)OC)C(C)C (Ac-SLN[X1]IV-OMe),118
3,CC[C@H](C)[C@H](NC(=O)[C@@H]1CCCN1C[C@H](O)[C@H](CC(C)C)NC(=O)[C@H](CC(N)=O)NC(=O)[C@H](CC(C)C)NC(C)=O)C(=O)OC,> 10000
4,CC[C@H](C)[C@H](NC(=O)[C@@H]1CCCN1C[C@H](O)[C@H](CC(C)C)NC(=O)[C@H](CC(N)=O)NC(=O)[C@H](CC(C)C)NC(=O)[C@H](CO)NC(C)=O)C(=O)OC (Ac-SLN[X1]I-OMe),980

# Target: T1, Human immunodeficiency virus type 1 protease
# Experiment: Inhibition of HIV protease at pH 6.4, 37 degree C
row,SMILES,Ki [nM]
1,COC(=O)[C@@H](NC(=O)[C@@H](NC(=O)CNC[C@H](O)[C@H](Cc1ccccc1)NC(=O)[C@H](C)NC(=O)[C@H](C)N)C(C)C)C(C)C,18
2,CC[C@@H](C)[C@H](NC(=O)[C@@H]1CCCN1C[C@@H](O)[C@H](Cc1ccccc1)NC(=O)[C@H](CC(N)=O)NC(=O)[C@H](CC(C)C)NC(C)=O)C(=O)N[C@H](C(=O)OC)C(C)C,21
3,CC(=O)N[C@@H](CO)C(=O)N[C@@H](CCC(N)=O)C(=O)N[C@@H](CC(N)=O)C(=O)N[C@@H](Cc1ccccc1)CN1CCC[C@H]1C(=O)N[C@H](C(=O)N[C@H](C(N)=O)C(C)C)C(C)C (Ac-SQN[X2]VV-NH2),13000
4,CC[C@H](C)[C@H](NC(=O)C[C@H](O)[C@H](CC(C)C)NC(=O)[C@H](CC(N)=O)NC(=O)[C@H](CC(C)C)NC(=O)[C@H](CO)NC(C)=O)C(=O)N[C@H](C(=O)OC)C(C)C (Ac-SLN[Sta]IV-OMe),1060
5,"CC[C@H](C)[C@H](NC(=O)C[C@H](O)[C@H](Cc1ccccc1)NC(=O)[C@H](CC(N)=O)NC(=O)[C@H](CC(C)C)NC(=O)[C@H](CO)NC(=O)OC(C)(C)C)C(=O)N[C@H](C(=O)OC)C(C)C (Boc-SLN[Ahppa(3S,4S)]IV-OMe)",2640
6,"COC(=O)[C@@H](NC(=O)[C@@H](NC(=O)C[C@H](O)[C@H](Cc1ccccc1)NC(=O)[C@H](CC(N)=O)NC(=O)[C@H](CCC(N)=O)NC(=O)[C@H](CO)NC(C)=O)C(C)C)C(C)C (Ac-SQN[Ahppa(3S,4S)]VV-OMe)",39000
7,CC[C@H](C)[C@H](NC(=O)[C@H](Cc1ccccc1)NC[C@H](O)[C@H](Cc1ccccc1)NC(=O)OC(C)(C)C)C(=O)N[C@@H](Cc1ccccc1)C(=O)OC,0.6
8,CC[C@H](C)[C@H](NC(=O)[C@@H]1CCCN1C[C@H](O)[C@H](Cc1ccccc1)NC(=O)[C@H](CC(N)=O)NC(=O)[C@H](CC(C)C)NC(=O)[C@H](CO)NC(C)=O)C(=O)OC (Ac-SLN[Phe(ψ(S)CH(OH)CH2N)Pro]I-OMe),420
9,CC[C@H](C)[C@H](NC(=O)[C@@H]1CCCN1C[C@H](O)[C@H](CC(C)C)NC(=O)[C@H](CC(N)=O)NC(=O)[C@H](CC(C)C)NC(C)=O)C(=O)N[C@H](C(=O)OC)C(C)C (Ac-LN[X1]IV-OMe),21
10,CC[C@H](C)[C@H](NC(=O)[C@@H]1CCCN1C[C@H](O)[C@H](Cc1ccccc1)NC(=O)[C@H](CC(N)=O)NC(=O)[C@H](CC(C)C)NC(=O)[C@H](CO)NC(C)=O)C(=O)N[C@H](C(=O)OC)C(C)C (Ac-SLN[Phe(ψ(S)CH(OH)CH2N)Pro]IV-OMe),0.66
